Measurements from publication PMC7238799 (Pulmonary Circulation, 2020).

Tested on: healthy subjects
Assay: Multiple ascending dose
Assay type: in vivo, human
Conditions: all dose levels, n = 20
In short: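 Subjects on test compound or placebo were domiciled up to 31 days (QD Cohorts 1–2) or 34 days (BID Cohort 3), with a 48-h drug-free follow-up. Monitoring at multiple time points covered adverse events, vital signs, 12-lead ECG with intensive ECG monitoring in all cohorts, and safety labs (serum chemistry, hematology, urinalysis). Data were summarized descriptively by treatment group.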

For `O=C(O)COC[C@H]1CC[C@H](COC(=O)N(c2ccccc2)c2ccc(Cl)cc2)CC1` [ralinepag], the “Abdominal distention, subjects (%)” value (Cohort 3, BID) was 0, the “Abdominal pain, subjects (%)” value (Cohort 3, BID) was 4 (20%) and the “Acne, subjects (%)” value (Cohort 3, BID) was 2 (10%). For the same compound, the “Application site dermatitis, subjects (%)” value (Cohort 3, BID) was 0, the “Arthralgia, subjects (%)” value (Cohort 3, BID) was 9 (45%) and the “Asthenia, subjects (%)” value (Cohort 3, BID) was 0. The “Back pain, subjects (%)” value (Cohort 3, BID) was 2 (10%), the “Chapped lips, subjects (%)” value (Cohort 3, BID) was 2 (10%) and the “Chest pain, subjects (%)” value (Cohort 3, BID) was 1 (5%). The “Chromaturia, subjects (%)” value (Cohort 3, BID) was 2 (10%), the “Constipation, subjects (%)” value (Cohort 3, BID) was 1 (5%) and the “Decreased appetite, subjects (%)” value (Cohort 3, BID) was 1 (5.0%). For the same compound, the “Dermatitis contact, subjects (%)” value (Cohort 3, BID) was 2 (10%), the “Diarrhea, subjects (%)” value (Cohort 3, BID) was 7 (35%) and the “Dizziness, subjects (%)” value (Cohort 3, BID) was 9 (45%). For the same compound, the “Dry mouth, subjects (%)” value (Cohort 3, BID) was 2 (10%), the “Eructation, subjects (%)” value (Cohort 3, BID) was 0 and the “Fatigue, subjects (%)” value (Cohort 3, BID) was 3 (15%). For the same compound, the “Feeling hot, subjects (%)” value (Cohort 3, BID) was 2 (10%), the “Flatulence, subjects (%)” value (Cohort 3, BID) was 0 and the “Flushing, subjects (%)” value (Cohort 3, BID) was 3 (15%). The “Headache, subjects (%)” value (Cohort 3, BID) was 17 (85%), the “Hordeolum, subjects (%)” value (Cohort 3, BID) was 0 and the “Muscle tightness, subjects (%)” value (Cohort 3, BID) was 2 (10%). For the same compound, the “Muscular weakness, subjects (%)” value (Cohort 3, BID) was 2 (10%), the “Myalgia, subjects (%)” value (Cohort 3, BID) was 9 (45%) and the “Nausea, subjects (%)” value (Cohort 3, BID) was 9 (45%). For the same compound, the “Non-cardiac chest pain, subjects (%)” value (Cohort 3, BID) was 0, the “Number of AEs reported” value (Cohort 3, BID) was 196 and the “Ocular hyperemia, subjects (%)” value (Cohort 3, BID) was 3 (15%). The “Oropharyngeal pain, subjects (%)” value (Cohort 3, BID) was 1 (5%), the “Pain in extremity, subjects (%)” value (Cohort 3, BID) was 0 and the “Pain in jaw, subjects (%)” value (Cohort 3, BID) was 13 (65%). The “Palpitations, subjects (%)” value (Cohort 3, BID) was 5 (25%), the “Paraesthesia, subjects (%)” value (Cohort 3, BID) was 4 (20%) and the “Pruritus, subjects (%)” value (Cohort 3, BID) was 2 (10%). For the same compound, the “Restless leg syndrome, subjects (%)” value (Cohort 3, BID) was 2 (10%), the “Somnolence, subjects (%)” value (Cohort 3, BID) was 2 (10%) and the “Total (%) subjects with at least one AE” value (Cohort 3, BID) was 19 (95.0%). For the same compound, the “Total (%) subjects with at least one SAE” value (Cohort 3, BID) was 0 (0%), the “Tremor, subjects (%)” value (Cohort 3, BID) was 1 (5.0%) and the “Vomiting, subjects (%)” value (Cohort 3, BID) was 3 (15%). For the same compound, the “Abdominal distention, subjects (%)” value (Cohorts 1 and 2, QD) was 2 (10%), the “Abdominal pain, subjects (%)” value (Cohorts 1 and 2, QD) was 6 (30%) and the “Acne, subjects (%)” value (Cohorts 1 and 2, QD) was 0. For the same compound, the “Application site dermatitis, subjects (%)” value (Cohorts 1 and 2, QD) was 6 (30%), the “Arthralgia, subjects (%)” value (Cohorts 1 and 2, QD) was 0 and the “Asthenia, subjects (%)” value (Cohorts 1 and 2, QD) was 2 (10%). The “Back pain, subjects (%)” value (Cohorts 1 and 2, QD) was 1 (5%), the “Chapped lips, subjects (%)” value (Cohorts 1 and 2, QD) was 0 and the “Chest pain, subjects (%)” value (Cohorts 1 and 2, QD) was 1 (5%). For the same compound, the “Chromaturia, subjects (%)” value (Cohorts 1 and 2, QD) was 0, the “Constipation, subjects (%)” value (Cohorts 1 and 2, QD) was 6 (30%) and the “Decreased appetite, subjects (%)” value (Cohorts 1 and 2, QD) was 4 (20%). The “Dermatitis contact, subjects (%)” value (Cohorts 1 and 2, QD) was 0, the “Diarrhea, subjects (%)” value (Cohorts 1 and 2, QD) was 5 (25%) and the “Dizziness, subjects (%)” value (Cohorts 1 and 2, QD) was 5 (25%). For the same compound, the “Dry mouth, subjects (%)” value (Cohorts 1 and 2, QD) was 0, the “Eructation, subjects (%)” value (Cohorts 1 and 2, QD) was 3 (15%) and the “Fatigue, subjects (%)” value (Cohorts 1 and 2, QD) was 2 (10%). For the same compound, the “Feeling hot, subjects (%)” value (Cohorts 1 and 2, QD) was 2 (10%), the “Flatulence, subjects (%)” value (Cohorts 1 and 2, QD) was 2 (10%) and the “Flushing, subjects (%)” value (Cohorts 1 and 2, QD) was 7(35%). For the same compound, the “Headache, subjects (%)” value (Cohorts 1 and 2, QD) was 19 (95%), the “Hordeolum, subjects (%)” value (Cohorts 1 and 2, QD) was 3 (15%) and the “Muscle tightness, subjects (%)” value (Cohorts 1 and 2, QD) was 0. The “Muscular weakness, subjects (%)” value (Cohorts 1 and 2, QD) was 1 (5%) and the “Myalgia, subjects (%)” value (Cohorts 1 and 2, QD) was 6 (30%).
